Measured values from ChEMBL document CHEMBL3808334, “Synthesis and in vitro evaluation of novel triazine analogues as anticancer agents and their interaction studies with bovine serum albumin” (Eur J Med Chem, 2016).

What was measured:
Format in all cases: functional
U-251 = assay: Growth inhibition of human U251 cells assessed as cell growth at 10^-8 M incubated for 48 hrs by sulforhodamine B assay; conditions: U-251, 48 h, read-out: Activity
[1] = Growth inhibition of human OVCAR5 cells incubated for 48 hrs by sulforhodamine B assay; conditions: OVCAR-5, 48 h
Procedure, shortened: (§1)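 Cells were plated at 5,000–40,000 per well according to doubling time and preincubated 24 h at 37 °C in 5% CO2; time-zero plates were then TCA-fixed. Five concentrations (10-fold or ½-log dilutions, DMSO stock) were incubated 48 h. Cells were TCA-fixed, stained with 0.4% SRB and read at 515 nm. GI50 was taken where [(Ti−Tz)/(C−Tz)]×100 = 50.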

SN12C = assay: Growth inhibition of human SN12C cells incubated for 48 hrs by sulforhodamine B assay; conditions: for CC50: read-out: pLC50 (the source's name) (converted); procedure, shortened: as §1
[2] = Growth inhibition of human SNB75 cells assessed as cell growth at 10 uM incubated for 48 hrs by sulforhodamine B assay; conditions: SNB-75, 48 h, read-out: Activity
[3] = Growth inhibition of human LOXIMVI cells assessed as cell growth at 10 uM incubated for 48 hrs by sulforhodamine B assay; conditions: LOX IMVI, read-out: Activity
[4] = Growth inhibition of human COLO205 cells assessed as cell growth at 10^-4 M incubated for 48 hrs by sulforhodamine B assay; conditions: COLO 205, 48 h, read-out: Activity
Procedure, shortened: (§2)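 Cells seeded at 5,000–40,000/well according to doubling time and preincubated 24 h at 37 °C, 5% CO2. Time-zero plates were TCA-fixed. DMSO concentrate was diluted in medium with 50 µg/ml gentamicin to give five concentrations (10-fold or ½ log steps), then exposed 48 h. Cells were TCA-fixed, stained with 0.4% SRB and read at 515 nm. Percent growth was taken against time-zero and control; GI50, TGI and LC50 derived.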

MDA-MB-435 = assay: Growth inhibition of human MDA-MB-435 cells assessed as cell growth at 10 uM incubated for 48 hrs by sulforhodamine B assay; conditions: MDA-MB-435, 48 h, read-out: Activity
SK-MEL-28 [5] = assay: Growth inhibition of human SK-MEL-28 cells assessed as cell growth at 10^-5 M incubated for 48 hrs by sulforhodamine B assay; conditions: SK-MEL-28, 48 h, read-out: Activity
[6] = Growth inhibition of human RPMI8226 cells assessed as cell growth at 10^-7 M incubated for 48 hrs by sulforhodamine B assay; conditions: RPMI-8226, 48 h, read-out: Activity
K562 = assay: Growth inhibition of human K562 cells assessed as cell growth at 10^-8 M incubated for 48 hrs by sulforhodamine B assay; conditions: K562, 48 h, read-out: Activity
[7] = Growth inhibition of human SNB19 cells assessed as cell growth at 10^-4 M incubated for 48 hrs by sulforhodamine B assay; conditions: SNB-19, 48 h, read-out: Activity
NCI-H460 [8] = assay: Growth inhibition of human NCI-H460 cells assessed as cell growth at 10^-6 M incubated for 48 hrs by sulforhodamine B assay; conditions: NCI-H460, 48 h, read-out: Activity
[9] = Growth inhibition of human BT549 cells assessed as cell growth at 10^-5 M incubated for 48 hrs by sulforhodamine B assay; conditions: BT-549, 48 h, read-out: Activity
Procedure, shortened: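 Five-dose assay: five concentrations from 10-fold or ½-log serial dilutions. Cells are plated at 5,000–40,000 per well according to doubling time, grown 24 h, then exposed 48 h at 37 °C, 5% CO₂. Fixed with cold 50% TCA (final addition) for 60 min at 4 °C and stained with 0.4% SRB in 1% acetic acid. Bound dye is solubilized in 10 mM Tris base and read at 515 nm. GI₅₀ is where [(Ti−Tz)/(C−Tz)]×100 = 50, with a time-zero plate as Tz.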

[10] = Growth inhibition of human Caki1 cells assessed as cell growth at 10^-7 M incubated for 48 hrs by sulforhodamine B assay; conditions: CAKI-1, 48 h, read-out: Activity; procedure, shortened: as §2
[11] = Growth inhibition of human Caki1 cells assessed as cell growth at 10^-5 M incubated for 48 hrs by sulforhodamine B assay; conditions: CAKI-1, 48 h, read-out: Activity; procedure, shortened: as §2
[12] = Growth inhibition of human colon cancer cells incubated for 48 hrs by sulforhodamine B assay; conditions: Cancer cell lines; for CC50: read-out: LC50 (the source's name)
NCI-H226 = assay: Growth inhibition of human NCI-H226 cells assessed as cell growth at 10 uM incubated for 48 hrs by sulforhodamine B assay; conditions: NCI-H226, 48 h, read-out: Activity
SK-MEL-5 = assay: Growth inhibition of human SK-MEL-5 cells incubated for 48 hrs by sulforhodamine B assay; conditions: SK-MEL-5, 48 h; procedure, shortened: as §1
CCRF-CEM = assay: Growth inhibition of human CCRF-CEM cells assessed as cell growth at 10^-8 M incubated for 48 hrs by sulforhodamine B assay; conditions: read-out: Activity
Procedure, shortened: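 Leukemia line in the five-dose format: five concentrations from 10-fold or ½-log serial dilutions. Plated at 5,000–40,000 cells per well, preincubated 24 h, then compound added for 48 h at 37 °C, 5% CO₂. Sulforhodamine B absorbance read at 515 nm. Growth is computed against time-zero (Tz) and control (C) readings; GI₅₀ is where [(Ti−Tz)/(C−Tz)]×100 = 50.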

NCI-H23 = assay: Growth inhibition of human NCI-H23 cells assessed as cell growth at 10^-7 M incubated for 48 hrs by sulforhodamine B assay; conditions: NCI-H23, 48 h, read-out: Activity
NCI-H460 [13] = assay: Growth inhibition of human NCI-H460 cells assessed as cell growth at 10^-4 M incubated for 48 hrs by sulforhodamine B assay; conditions: NCI-H460, 48 h, read-out: Activity
SK-MEL-28 [14] = assay: Growth inhibition of human SK-MEL-28 cells assessed as cell growth at 10^-8 M incubated for 48 hrs by sulforhodamine B assay; conditions: SK-MEL-28, 48 h, read-out: Activity
[15] = Growth inhibition of human DU145 cells assessed as cell growth at 10^-8 M incubated for 48 hrs by sulforhodamine B assay; conditions: DU-145, 48 h, read-out: Activity; procedure, shortened: as §2
MDA-MB-468 = assay: Growth inhibition of human MDA-MB-468 cells assessed as cell growth at 10^-8 M incubated for 48 hrs by sulforhodamine B assay; conditions: MDA-MB-468, 48 h, read-out: Activity
[16] = read-out: LC50 (the source's name)
[17] = read-out: pLC50 (the source's name) (converted)

Question: Which results are given for `c1ccc(-c2nc(Nc3ccc(-c4nc5ccccc5[nH]4)cc3)nc(N3CCOCC3)n2)cc1`?
Answer: growth at 0.01 µM (U-251): 105%; GI50 ([1]; read-out: GI50): 2.16 µM; CC50 [1, 16]: 7.49 µM; TGI ([1]; read-out: TGI): 4.02 µM; GI50 ([1]; read-out: pGI50 (converted)): 2.14 µM; CC50 [1, 17]: 7.41 µM; TGI ([1]; read-out: pTGI (converted)): 3.98 µM; LC50 (50% lethal concentration) (SN12C): 8.47 µM; GI50 (SN12C; read-out: GI50): 1.74 µM; TGI (SN12C; read-out: TGI): 3.83 µM; GI50 (SN12C; read-out: pGI50 (converted)): 1.74 µM; CC50 (SN12C): 8.51 µM; TGI (SN12C; read-out: pTGI (converted)): 3.8 µM; growth at 10 µM [2]: -89.7%; growth at 10 µM [3]: -89%; growth at 100 µM [4]: -74%; growth at 10 µM (MDA-MB-435): -81.1%; growth at 10 µM (SK-MEL-28 [5]): -86%; growth at 0.1 µM [6]: 97%; growth at 0.01 µM (K562): 86%; growth at 100 µM [7]: -48%; growth at 1 µM (NCI-H460 [8]): 45%; growth at 10 µM [9]: -69%; growth at 0.1 µM [10]: 86%; growth at 10 µM [11]: -100%; GI50 [12]: 0.99 µM; TGI [12]: 2.55 µM; CC50 [12]: 6.53 µM; growth at 10 µM (NCI-H226): -19.3%; GI50 (SK-MEL-5; read-out: GI50): 1.69 µM; CC50 (SK-MEL-5; [16]): 5.9 µM; TGI (SK-MEL-5; read-out: TGI): 3.15 µM; GI50 (SK-MEL-5; read-out: pGI50 (converted)): 1.7 µM; CC50 (SK-MEL-5; [17]): 5.89 µM; TGI (SK-MEL-5; read-out: pTGI (converted)): 3.16 µM; growth at 0.01 µM (CCRF-CEM): 102%; growth at 0.1 µM (NCI-H23): 95%; growth at 100 µM (NCI-H460 [13]): -78%; growth at 0.01 µM (SK-MEL-28 [14]): 103%; growth at 0.01 µM [15]: 99%; growth at 0.01 µM (MDA-MB-468): 96%

Question: What does the source list for `Fc1ccc(-c2nc(Nc3ccc(-c4nc5ccccc5[nH]4)cc3)nc(N3CCOCC3)n2)cc1`?
Answer: growth at 0.01 µM (U-251): 101%; GI50 ([1]; read-out: GI50): 2.7 µM; CC50 [1, 16]: > 100 µM; TGI ([1]; read-out: TGI): 8.9 µM; GI50 ([1]; read-out: pGI50 (converted)): 2.69 µM; CC50 [1, 17]: > 100 µM; TGI ([1]; read-out: pTGI (converted)): 8.91 µM; LC50 (50% lethal concentration) (SN12C): > 100 µM; GI50 (SN12C; read-out: GI50): 3.19 µM; TGI (SN12C; read-out: TGI): 23 µM; GI50 (SN12C; read-out: pGI50 (converted)): 3.16 µM; CC50 (SN12C): > 100 µM; TGI (SN12C; read-out: pTGI (converted)): 22.9 µM; growth at 10 µM [2]: -19.2%; growth at 10 µM [3]: -75.6%; growth at 100 µM [4]: -57%; growth at 10 µM (MDA-MB-435): -38%; growth at 10 µM (SK-MEL-28 [5]): -49%; growth at 0.1 µM [6]: 99%; growth at 0.01 µM (K562): 104%; growth at 100 µM [7]: 4%; growth at 1 µM (NCI-H460 [8]): 97%; growth at 10 µM [9]: -53%; growth at 0.1 µM [10]: 97%; growth at 10 µM [11]: -37%; GI50 [12]: 2.15 µM; TGI [12]: 4.73 µM; CC50 [12]: 7.9 µM; growth at 10 µM (NCI-H226): 17.1%; GI50 (SK-MEL-5; read-out: GI50): 1.79 µM; CC50 (SK-MEL-5; [16]): 6.28 µM; TGI (SK-MEL-5; read-out: TGI): 3.36 µM; GI50 (SK-MEL-5; read-out: pGI50 (converted)): 1.78 µM; CC50 (SK-MEL-5; [17]): 6.31 µM; TGI (SK-MEL-5; read-out: pTGI (converted)): 3.39 µM; growth at 0.01 µM (CCRF-CEM): 102%; growth at 0.1 µM (NCI-H23): 91%; growth at 100 µM (NCI-H460 [13]): -39%; growth at 0.01 µM (SK-MEL-28 [14]): 101%; growth at 0.01 µM [15]: 101%; growth at 0.01 µM (MDA-MB-468): 97%
